Published values gathered from unrelated publications.
Protocols differ between the studies behind these lines.
Read-out: enzyme activity
Action: inhibitor
rep main protease: Replicase polyprotein 1ab, main protease (rep, Severe acute respiratory syndrome coronavirus 2, UniProt P0DTD1)
rep papain-like protease: Replicase polyprotein 1ab, papain-like protease (rep, Severe acute respiratory syndrome coronavirus 2, UniProt P0DTD1)

| SMILES | target | method | tested at | time | pH | inhibition [%] |
| --- | --- | --- | --- | --- | --- | --- |
| NC(=O)c1c[nH]c(Cc2ccccc2)cc1=O | rep main protease | – | 20 µM | – | – | 10.9 |
| COc1cc(/C=C/C(=O)CC(=O)/C=C/c2ccc(O)c(OC)c2)ccc1O | rep main protease | FRET | 10 µM | 10 min | – | > 50 |
| N=C(N)c1ccc2cc(OC(=O)c3ccc(N=C(N)N)cc3)ccc2c1 | rep main protease | – | 10 µM | – | – | 13 |
| NC(=S)NNc1ccc(S(N)(=O)=O)cc1 | rep main protease | – | 20 µM | – | – | 42.1 |
| Cc1ccc(NC(=O)c2cc3c(=O)n4cccc(C)c4nc3n2C)cc1Cl | rep main protease | – | 1 mM | – | – | 75 |
| COc1cc(O)cc(/C=C/c2ccc(O)cc2)c1 | rep main protease | – | 20 µM | – | – | 38.1 |
| Cn1c(C(=O)Nc2ccc(Cl)cc2)cc2c(=O)n3ccccc3nc21 | rep main protease | – | 1 mM | – | – | 72 |
| O=c1cc(-c2ccccc2)oc2cc(O)c(O)c(O)c12 | rep main protease | – | 100 µM | – | – | 99.4 |
| N#CSc1cc(SC#N)c(N)nc1N | rep main protease | – | 20 µM | – | – | 98.8 |
| COc1cc2ccc(=O)oc2cc1O | rep main protease | fluorescence | 10 µM | – | pH 7.2 | 61 |
| O=C(/C=C/c1ccc2ncccc2c1)N1CCC[C@@]2(CCN(C(=O)c3cc(=O)[nH]c(=O)[nH]3)C2)C1 | rep main protease | – | 5 µM | – | – | 18 |
| CC[C@H](NC(=O)OCc1ccccc1)C(=O)N[C@H](C(=O)N[C@@H](CC(C)C)C(=O)N(C)N(C#N)CCC(N)=O)C(C)(C)C | rep main protease | fluorescence | 50 µM | – | pH 7.2 | 100 |
| O=C1c2cccc(O)c2C(=O)c2c(O)cc(CO)cc21 | rep main protease | – | 10 µM | – | – | 10.1 |
| CC(=O)Nc1ccc(-c2cnc(/N=C\c3cc4ccccc4nc3Cl)s2)cc1 | rep papain-like protease | – | 10 µM | – | – | 39 |
| NC(=O)c1ccc(/C=C/C(=O)N2CCC[C@@]3(CCN(C(=O)[C@@H]4CC(=O)NC(=O)N4)C3)C2)cc1 | rep main protease | – | 5 µM | – | – | 14.7 |
| O=C(/C=C/c1ccc(O)c(O)c1)O[C@@H]1C[C@](O)(C(=O)O)C[C@@H](O)[C@H]1O | rep papain-like protease | – | 50 µM | – | – | 12.5 |
| O=C1C=CC(=O)c2ccccc21 | rep main protease | – | 10 µM | – | – | 97.7 |
| O=c1c(O)c(-c2ccccc2)oc2cc(O)cc(O)c12 | rep main protease | FRET | 10 µM | 10 min | – | 25 to 50 |
| O=C1C=C(O)C(=O)c2ccccc21 | rep main protease | – | 10 µM | – | – | -1.7 |
| C[C@@H]1O[C@@H](O[C@@H]2[C@@H](O)[C@H](OCCc3ccc(O)c(O)c3)O[C@H](CO)[C@H]2OC(=O)/C=C/c2ccc(O)c(O)c2)[C@H](O)[C@H](O)[C@H]1O | rep main protease | – | 100 µM | – | – | 97 |
| Cc1cccn2c(=O)c3cc(C(=O)Nc4ccc(N(C)C)cc4)n(C)c3nc12 | rep main protease | – | 1 µM | – | – | 3.5 |
| C=C1C(=O)OC2C1C(O)CC1(C)C(O)CCC(C=O)C21 (centres unmarked) | rep main protease | – | 20 µM | – | – | -62 |
| CCOC(=O)COc1cc(C)cc2c1C(=O)C=CC2=O | rep main protease | – | 1 µM | – | – | 94.6 |
